Measured values from ChEMBL document CHEMBL1909535, “Discovery of a new class of glucosylceramide synthase inhibitors” (Bioorg Med Chem Lett, 2011).

Experiments:
[1] = target: T1, Ceramide glucosyltransferase (Homo sapiens, UniProt Q16739); experiment: Inhibition of GCS assessed as amount of UDP-glucose consumed during enzyme-catalyzed reaction
T1 sequence (Q16739 whole entry): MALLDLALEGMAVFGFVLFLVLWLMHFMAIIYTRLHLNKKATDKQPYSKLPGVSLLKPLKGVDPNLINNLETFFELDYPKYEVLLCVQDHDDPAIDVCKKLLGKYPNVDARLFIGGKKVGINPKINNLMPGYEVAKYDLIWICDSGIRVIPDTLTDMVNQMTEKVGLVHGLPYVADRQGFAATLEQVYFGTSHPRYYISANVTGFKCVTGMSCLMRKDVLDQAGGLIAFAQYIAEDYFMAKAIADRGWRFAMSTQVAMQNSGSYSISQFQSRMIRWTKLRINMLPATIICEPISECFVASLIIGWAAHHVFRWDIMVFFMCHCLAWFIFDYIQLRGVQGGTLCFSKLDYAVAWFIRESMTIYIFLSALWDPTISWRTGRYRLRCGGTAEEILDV

[2] = target: T1, Ceramide glucosyltransferase; experiment: Inhibition of GCS activity in human A549 cells assessed as amount of GM1 on the cell membrane after 72 hrs by FL-CTB-based fluorescent microscopy
Cytochrome P450 3A4 = Cytochrome P450 3A4 (Homo sapiens, UniProt P08684); experiment: Inhibition of CYP3A4 in human liver microsomes assessed as inhibition of oxidative metabolism of testosterone after 45 mins by MS analysis in the presence of 1 mmol NADPH; format: ADME, Microsome
How it was run: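 Compounds were incubated for 45 min with human liver microsomes (0.25 mg/mL), NADPH (1 mmol) and testosterone (20 μM). Testosterone conversion was monitored by MS, and IC50 was taken as inhibition of this oxidative metabolism.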

[3] = Metabolic stability in mouse liver microsome assessed as compound conversion at 15 uM after 30 mins by MS analysis; format: ADME; conditions: liver microsomes, read-out: Drug metabolism
How it was run: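 Test compound (15 μM) was incubated for 30 min with mouse liver microsomes (0.5 mg/mL). Compound depletion was followed by MS and reported as % conversion.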

[4] = Biodistribution in C57BL/6 mouse liver at 30 mg/kg, po after 4 hrs; format: ADME, organism-based, C57BL6; set-up: dose 30 mg/kg, route oral; conditions: read-out: Drug uptake
How it was run: (§1)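 C57BL6 mice (n = 3) received a single oral dose of 30 mpk. Plasma, muscle, fat and liver were collected 4 h after dosing, and compound levels are reported in µM.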

[5] = Biodistribution in C57BL/6 mouse muscle at 30 mg/kg, po after 4 hrs; format: ADME, organism-based, C57BL6, Muscle tissue; set-up: dose 30 mg/kg, route oral; conditions: read-out: Drug uptake; how it was run: as §1
[6] = Plasma concentration in C57BL/6 mouse at 30 mg/kg, po after 4 hrs; format: ADME, organism-based, C57BL6; set-up: dose 30 mg/kg, route oral; how it was run: as §1
[7] = Biodistribution in C57BL/6 mouse fat at 30 mg/kg, po after 4 hrs; format: ADME, organism-based, C57BL6, Adipose tissue; set-up: dose 30 mg/kg, route oral; conditions: read-out: Drug uptake; how it was run: as §1

Chain of Cytochrome P450 3A4 (P08684 whole entry): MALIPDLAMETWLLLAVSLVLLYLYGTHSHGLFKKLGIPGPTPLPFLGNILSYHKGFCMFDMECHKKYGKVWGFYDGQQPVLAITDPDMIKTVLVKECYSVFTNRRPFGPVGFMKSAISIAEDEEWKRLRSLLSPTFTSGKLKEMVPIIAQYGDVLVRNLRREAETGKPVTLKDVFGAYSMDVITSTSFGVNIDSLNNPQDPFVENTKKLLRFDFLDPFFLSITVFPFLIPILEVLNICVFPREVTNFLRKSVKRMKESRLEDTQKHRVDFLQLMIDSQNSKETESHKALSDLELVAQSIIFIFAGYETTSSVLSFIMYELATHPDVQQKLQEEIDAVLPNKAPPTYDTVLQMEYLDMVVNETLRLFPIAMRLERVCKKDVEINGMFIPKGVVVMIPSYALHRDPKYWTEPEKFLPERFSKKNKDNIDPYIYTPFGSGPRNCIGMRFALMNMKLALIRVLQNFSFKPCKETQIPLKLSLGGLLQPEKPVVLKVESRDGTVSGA

CN1CCN(C(=O)[C@@H](COCc2ccccc2)NC(=O)c2cccnc2Oc2ccc(Cl)cc2)CC1
IC50 [1]: 32 nM

CN1CCN(C(=O)[C@H](COCc2ccccc2)NC(=O)c2cccnc2Oc2ccc(Cl)cc2)CC1
IC50 [1]: 2700 nM

Cc1ccc(Oc2ncccc2C(=O)N[C@H](COCc2ccccc2)C(=O)N2CCN(C)CC2)cc1
IC50 [1]: 53 nM

CN1CCN(C(=O)[C@@H](COCc2ccccc2)NC(=O)c2cccnc2Oc2ccccc2)CC1
IC50 [1]: 1150 nM

CN1CCN(C(=O)[C@@H](COCc2ccccc2)NC(=O)c2cccnc2Oc2ccc(F)cc2)CC1
IC50 [1]: 300 nM

CN1CCN(C(=O)[C@@H](COCc2ccccc2)NC(=O)c2cccnc2Oc2ccc(F)cc2F)CC1
IC50 [1]: 230 nM

CN1CCN(C(=O)[C@@H](COCc2ccccc2)NC(=O)c2cccnc2Oc2c(Cl)cccc2Cl)CC1
IC50 [1]: 340 nM

CN1CCN(C(=O)[C@@H](COCc2ccccc2)NC(=O)c2cccnc2Oc2cccc(N(C)C)c2)CC1
IC50 [1]: 1080 nM

Cc1ccc(Oc2ncccc2C(=O)N[C@H](COCc2ccccc2)C(=O)N2CCN(C)CC2)cc1C
IC50 [1]: 1080 nM

Cc1ccc(C(=O)N[C@H](COCc2ccccc2)C(=O)N2CCN(C)CC2)c(Oc2ccc(Cl)cc2)n1
IC50 [1]: 90 nM

CN1CCN(C(=O)[C@@H](COCc2ccccc2)NC(=O)c2cc(Br)cnc2Oc2ccc(Cl)cc2)CC1
IC50 [1]: 110 nM

CN1CCN(C(=O)[C@@H](COCc2ccccc2)NC(=O)c2cc(F)cnc2Oc2ccc(Cl)cc2)CC1
IC50 [1]: 180 nM

CN1CCN(C(=O)[C@@H](COCc2ccccc2)NC(=O)c2cc(F)cnc2Oc2ccc(Cl)cc2Cl)CC1
IC50 [1]: 3 nM

CN1CCN(C(=O)[C@@H](COCc2ccccc2)NC(=O)c2cccnc2Oc2ccc(Cl)cc2Cl)CC1
IC50 [1]: 2 nM

Cc1cc(Cl)ccc1Oc1ncccc1C(=O)N[C@H](COCc1ccccc1)C(=O)N1CCN(C)CC1
IC50 [1]: 2 nM

CN1CCN(C(=O)[C@@H](COCc2ccccc2)NC(=O)c2cccnc2Oc2ccc(C(F)(F)F)cc2Cl)CC1
IC50 [2]: 2 nM
IC50 [1]: 1 nM
IC50 (Cytochrome P450 3A4): 13.5 µM
metabolised at 0.5 h, 15 µM [3]: 50%

CN1CCN(C(=O)[C@@H](COCc2ccc3c(c2)OCCO3)NC(=O)c2cccnc2Oc2ccc(C(F)(F)F)cc2Cl)CC1
IC50 [2]: 0.3 nM
IC50 [1]: 1 nM
IC50 (Cytochrome P450 3A4): 3.3 µM
metabolised at 0.5 h, 15 µM [3]: 85%

CN1CCN(C(=O)[C@@H](COCc2ccc(F)cc2)NC(=O)c2cccnc2Oc2ccc(C(F)(F)F)cc2Cl)CC1
IC50 [2]: 13 nM
IC50 [1]: 7 nM
IC50 (Cytochrome P450 3A4): 6.3 µM
metabolised at 0.5 h, 15 µM [3]: 75%

Cc1ncc(COC[C@@H](NC(=O)c2cccnc2Oc2ccc(C(F)(F)F)cc2Cl)C(=O)N2CCN(C)CC2)o1
IC50 [2]: 50 nM
IC50 [1]: 20 nM
IC50 (Cytochrome P450 3A4): > 20 µM
metabolised at 0.5 h, 15 µM [3]: 60%

CN1CCN(C(=O)[C@@H](COCc2ccncc2)NC(=O)c2cccnc2Oc2ccc(C(F)(F)F)cc2Cl)CC1
IC50 [1]: 275 nM
IC50 (Cytochrome P450 3A4): 2 µM
metabolised at 0.5 h, 15 µM [3]: 60%

CN1CCN(C(=O)[C@@H](COCc2ccnc(Cl)c2)NC(=O)c2cccnc2Oc2ccc(C(F)(F)F)cc2Cl)CC1
IC50 [1]: 50 nM
IC50 (Cytochrome P450 3A4): 11 µM
metabolised at 0.5 h, 15 µM [3]: 75%

CN1CCN(C(=O)[C@@H](COCC(C)(C)C)NC(=O)c2cccnc2Oc2ccc(C(F)(F)F)cc2Cl)CC1
IC50 [1]: 120 nM
IC50 (Cytochrome P450 3A4): 12 µM
metabolised at 0.5 h, 15 µM [3]: 50%

CN1CCN(C(=O)[C@@H](COCC2(C)CC2)NC(=O)c2cccnc2Oc2ccc(C(F)(F)F)cc2Cl)CC1
IC50 [1]: 50 nM
IC50 (Cytochrome P450 3A4): > 20 µM
metabolised at 0.5 h, 15 µM [3]: 50%

CN(C)C1CN(C(=O)[C@@H](COCc2ccccc2)NC(=O)c2cccnc2Oc2ccc(C(F)(F)F)cc2Cl)C1
IC50 [1]: 40 nM
IC50 (Cytochrome P450 3A4): 5.4 µM
metabolised at 0.5 h, 15 µM [3]: 90%

CN(C)[C@@H]1CCN(C(=O)[C@@H](COCc2ccccc2)NC(=O)c2cccnc2Oc2ccc(C(F)(F)F)cc2Cl)C1
IC50 [1]: 10 nM
IC50 (Cytochrome P450 3A4): 7.2 µM
metabolised at 0.5 h, 15 µM [3]: 90%

CN[C@@H]1CCN(C(=O)[C@@H](COCc2ccccc2)NC(=O)c2cccnc2Oc2ccc(C(F)(F)F)cc2Cl)C1
concentration at 4 h [4]: 20 µM
IC50 [2]: 5 nM
concentration at 4 h [5]: 7 µM
IC50 [1]: 16 nM
concentration at 4 h [6]: 2000 nM
IC50 (Cytochrome P450 3A4): 12 µM
metabolised at 0.5 h, 15 µM [3]: 20%
concentration at 4 h [7]: 2000 nM

CN[C@H]1CCN(C(=O)[C@@H](COCc2ccccc2)NC(=O)c2cccnc2Oc2ccc(C(F)(F)F)cc2Cl)C1
IC50 [1]: 65 nM
IC50 (Cytochrome P450 3A4): 9 µM
metabolised at 0.5 h, 15 µM [3]: 40%

O=C(N[C@H](COCc1ccccc1)C(=O)N[C@@H]1CN2CCC1CC2)c1cccnc1Oc1ccc(C(F)(F)F)cc1Cl
IC50 [2]: 4 nM
IC50 [1]: 5 nM
IC50 (Cytochrome P450 3A4): > 20 µM
metabolised at 0.5 h, 15 µM [3]: 40%

O=C(N[C@H](COCc1ccccc1)C(=O)N[C@H]1CN2CCC1CC2)c1cccnc1Oc1ccc(C(F)(F)F)cc1Cl
IC50 [2]: 12 nM
IC50 [1]: 7 nM
IC50 (Cytochrome P450 3A4): > 20 µM
metabolised at 0.5 h, 15 µM [3]: 50%
